The values that follow come from ChEMBL document CHEMBL1287662, “Potent neuroprotective role of novel melatonin derivatives for management of central neuropathy induced by acrylamide in rats” (2010).

Activity calls are given as the source filed them. The calls are words filed in the database; no cut-off is given here.

The test system of test [1] is Rattus norvegicus. Nature of the test: Neuroprotective activity in Sprague-Dawley rat assessed as protection against acrylamide-induced decrease in adrenaline level at 50 mg/kg, ip administered 10 mins before acrylamide challenge for 3 days per week […] by ELISA (reference value: -40%). It is filed as functional. More on the design: scale not given: the % may be the effect or the level left. Conditions: route intraperitoneal. In general terms: ELISA stands for enzyme-linked immunosorbent assay.

Test [2] deals with Rattus norvegicus. Briefly: Neuroprotective activity in Sprague-Dawley rat assessed as protection against acrylamide-induced decrease in noradrenaline level at 50 mg/kg, ip administered 10 mins before acrylamide challenge for 3 days per week […] by ELISA (reference value: -21%). It counts as functional. More on the design: scale not given: the % may be the effect or the level left. Conditions: route intraperitoneal.

Test [3] deals with Rattus norvegicus. Briefly: Neuroprotective activity in Sprague-Dawley rat assessed as protection against acrylamide-induced decrease in dopamine level at 50 mg/kg, ip administered 10 mins before acrylamide challenge for 3 days per week […] by spectrofluorometrically (reference value: -16%). It counts as functional. More on the design: scale not given: the % may be the effect or the level left. The conditions noted are these: route intraperitoneal.

For test [4], the system named is Rattus norvegicus. Briefly: Neuroprotective activity in Sprague-Dawley rat assessed as protection against acrylamide-induced increase of malondialdehyde level at 50 mg/kg, ip administered 10 mins before acrylamide challenge for 3 days per week […] by spectrofluorometrically (reference value: 31%). It counts as functional. Conditions: route intraperitoneal.

Test [5] has as its system Rattus norvegicus. Nature of the test: Neuroprotective activity in Sprague-Dawley rat assessed as protection against acrylamide-induced decrease of glutathione level at 50 mg/kg, ip administered 10 mins before acrylamide challenge for 3 days per week […] by spectrofluorometrically (reference value: -27%). It counts as functional. More on the design: scale not given: the % may be the effect or the level left. The conditions noted are these: route intraperitoneal.

Test [6] has as its system Rattus norvegicus. Briefly: Neuroprotective activity in Sprague-Dawley rat assessed as protection against acrylamide-induced neuronal damage at 50 mg/kg, ip administered 10 mins before acrylamide challenge for 3 days per week for 2 weeks by histopathology analysis. It counts as functional, organism-based. More on the design: dose 50 mg/kg. The conditions noted are these: in the assay text read “for 3 weeks” for “for 2 weeks”. In outline:
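Rats (n = 10 per group) given agent at 50 mg/kg i.p. in 2% Tween 10 min before ACR at 50 mg/kg i.p., 3 days/week for 3 weeks. Brain tissue examined by light photomicrography for neuronal morphology (dark neurons, chromatin clumping, vacuoles), compared with control and ACR-only rats.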

In test [7] the test system is Rattus norvegicus. Briefly: Neuroprotective activity in Sprague-Dawley rat assessed as protection against acrylamide-induced increase of LDH level at 50 mg/kg, ip administered 10 mins before acrylamide challenge for 3 days per week for 3 weeks by spectrofluorometrically (reference value: 67%). Conditions: route intraperitoneal.
In test [8] the test system is Rattus norvegicus. Briefly: Neuroprotective activity in Sprague-Dawley rat assessed as protection against acrylamide-induced decrease of creatine kinase level at 50 mg/kg, ip administered 10 mins before acrylamide challenge for 3 days per week for 3 weeks by spectrofluorometrically (reference value: -73%). More on the design: scale not given: the % may be the effect or the level left. Conditions: route intraperitoneal.

Test [9] concerns Rattus norvegicus. Nature of the test: Neuroprotective activity in Sprague-Dawley rat assessed as protection against acrylamide-induced decrease of superoxide dismutase level at 50 mg/kg, ip administered 10 mins before acrylamide challenge for 3 days per week for 3 weeks by spectrofluorometrically (reference value: -32%). More on the design: scale not given: the % may be the effect or the level left. The conditions noted are these: route intraperitoneal.

For test [10], the system named is Rattus norvegicus. Briefly: Neuroprotective activity in Sprague-Dawley rat assessed as protection against acrylamide-induced decrease of glutathione peroxidase level at 50 mg/kg, ip administered 10 mins before acrylamide challenge for 3 days per week for 3 weeks by spectrofluorometrically (reference value: -43%). More on the design: scale not given: the % may be the effect or the level left. Conditions: route intraperitoneal.

In the case of `COc1ccc2[nH]cc(CCNC(C)=O)c2c1` [MELATONIN], the Activity in the test with Rattus norvegicus [1] is on record as 67%; with Rattus norvegicus [2], 32%; with Rattus norvegicus [3] it was 33%; with Rattus norvegicus [4] it was -22%; with Rattus norvegicus [5] it was 82%; in the test with Rattus norvegicus [7], -65%. For the same molecule, the Activity with Rattus norvegicus [8] is recorded as 59%; in the test with Rattus norvegicus [9] it was 135%; with Rattus norvegicus [10], 38%. For the same molecule, the outcome in the test on Rattus norvegicus [6] was Active.

On to `COc1ccc2c(c1)c(CCNC(C)=O)cn2-c1c[nH]nc1-c1ccccc1`, for which the Activity is 60% with Rattus norvegicus [1]; 11% in the test with Rattus norvegicus [2]; 3% in the test with Rattus norvegicus [3]; -17% in the test on Rattus norvegicus [4]; 9% in the test on Rattus norvegicus [5]; -40% in the test with Rattus norvegicus [7]. Also, the Activity is recorded as 6% with Rattus norvegicus [8], 41% with Rattus norvegicus [9] and 3% in the test with Rattus norvegicus [10].

Consider `COc1ccc2c(c1)c(CCNC(C)=O)cn2CN1CCOCC1`, for which the Activity with Rattus norvegicus [1] is recorded as 65%; with Rattus norvegicus [2] it was 28%; in the test on Rattus norvegicus [3] it was 19%; in the test with Rattus norvegicus [4], -21%; in the test on Rattus norvegicus [5], 27%; in the test on Rattus norvegicus [7] it was -55%. Also, the Activity is on record as 30% in the test with Rattus norvegicus [8], 77% with Rattus norvegicus [9] and 11% in the test with Rattus norvegicus [10].

Regarding `COc1ccc2c(c1)c(CCNC(C)=O)c1sc(C3=C(c4ccccc4)CC(=N)C(C#N)=C3N)nn12`, the Activity in the test with Rattus norvegicus [1] is 63%; with Rattus norvegicus [2] it was 28%; in the test on Rattus norvegicus [3] it was 11%; with Rattus norvegicus [4], -20%; in the test on Rattus norvegicus [5], 27%; in the test on Rattus norvegicus [7], -47%. Besides, the Activity in the test with Rattus norvegicus [8] was found to be 18%; in the test with Rattus norvegicus [9], 71%; in the test with Rattus norvegicus [10], 8%.

Regarding `COc1ccc2c(c1)c(CCNC(C)=O)c1sc(-c3c(C(C)=O)nn(-c4ccccc4)c3N)nn12`, the Activity in the test with Rattus norvegicus [1] is reported as 60%; with Rattus norvegicus [2], 14%; with Rattus norvegicus [3], 10%; in the test on Rattus norvegicus [4], -19%; in the test on Rattus norvegicus [5] it was 27%; in the test on Rattus norvegicus [7], -45%. Further, the Activity is given as 6% with Rattus norvegicus [8], 65% in the test with Rattus norvegicus [9] and 5% in the test with Rattus norvegicus [10].
